High-throughput results deposited in PubChem by The Scripps Research Institute Molecular Screening Center.
A selection: hits, their analogues and other compounds. The true share with any hit is near 3.1%.
UHRF1 MBD2 ctr: blocks human UHRF1 binding to methylated DNA; actives 0.75% (n = 370,000); inhibition, % at 4.4 µM; UHRF1 binding to methylated oligo, TR-FRET; Q96T88; AID 687016; in the data active = inhibition above about 21%;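 note: UHRF1 SRA domain binding a hemimethylated CpG hairpin DNA probe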
MBD2 DNA inh: blocks human MBD2 binding to methylated DNA; inhibition, % at 4.4 µM; TR-FRET, MBD2 binding to methylated oligonucleotide; actives 0.31% (n = 370,000); AID 686964; in the data active = inhibition above about 13%
ABHD5-PLIN5 inh: inhibitors of human ABHD5-perilipin-5 interaction; Q00G26+Q8WTS1; Split G. princeps luciferase complementation, luminescence, 4 h; inhibition, % at 4 µM; actives 0.78% (n = 360,000); AID 602281;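 active = inhibition above the mean inhibition across every tested compound plus 3 SD, cut at about 22% in these data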
Target sequence (Q00G26 whole entry, looked up): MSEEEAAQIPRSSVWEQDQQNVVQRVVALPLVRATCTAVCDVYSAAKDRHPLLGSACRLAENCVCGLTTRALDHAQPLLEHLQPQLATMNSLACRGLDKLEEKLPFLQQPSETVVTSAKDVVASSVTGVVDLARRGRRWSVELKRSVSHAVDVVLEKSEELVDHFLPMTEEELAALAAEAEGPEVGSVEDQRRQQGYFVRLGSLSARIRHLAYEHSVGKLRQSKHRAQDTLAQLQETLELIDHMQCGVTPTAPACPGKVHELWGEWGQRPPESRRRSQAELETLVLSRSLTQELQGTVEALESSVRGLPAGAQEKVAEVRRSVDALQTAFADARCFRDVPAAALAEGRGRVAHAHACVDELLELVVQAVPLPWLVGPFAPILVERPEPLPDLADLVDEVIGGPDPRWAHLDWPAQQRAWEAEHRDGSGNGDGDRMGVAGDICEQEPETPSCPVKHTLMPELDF
Target sequence (Q8WTS1 whole entry, looked up): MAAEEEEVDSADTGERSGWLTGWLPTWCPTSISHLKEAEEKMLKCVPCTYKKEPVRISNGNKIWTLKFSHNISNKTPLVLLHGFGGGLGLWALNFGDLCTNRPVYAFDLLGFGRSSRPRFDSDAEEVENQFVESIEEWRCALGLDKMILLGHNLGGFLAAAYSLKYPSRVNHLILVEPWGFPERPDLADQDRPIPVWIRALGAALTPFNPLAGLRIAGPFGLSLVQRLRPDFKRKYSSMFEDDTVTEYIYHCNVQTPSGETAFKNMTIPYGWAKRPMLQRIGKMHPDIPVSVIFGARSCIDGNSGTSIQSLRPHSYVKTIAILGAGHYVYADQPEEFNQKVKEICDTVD
PRMT1 inh: blocks human protein arginine methyltransferase 1 | Q99873 | recombinant PRMT1, activity-based probe fluorescence polarization | inhibition, % at 2.79 µM | actives 1.3% (n = 370,000);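 active = inhibition above about 21% made by adding two undisclosed values, limit read from the data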
LEDGF integ inh: blocks HIV-1 LEDGF/p75-dependent DNA integration. TR-FRET IN-LEDGF/p75 DNA integration, Eu/Cy5. inhibition, % at 3.7 µM. actives 0.64% (n = 370,000). AID 743269;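 active = inhibition above the screen-wide mean plus 3 SD, cut at about 13% in these data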;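 note: signal is the Cy5 over europium emission ratio at 671 and 618 nm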
RBBP9 inhibitor: blocks human serine hydrolase RBBP9 | actives 0.2% (n = 220,000) | recombinant RBBP9, FP-Rh probe fluorescence polarization | inhibition, % at 7.94 µM;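 active = inhibition above the campaign mean of all tested compounds plus 3 SD, cut at about 14% in these data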
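Test system – recombinant human RBBP9 · Input – RBBP9 2.5 µM in dispensing solution, pre-mixing · Medium – Tris buffer pH 8.0, NaCl, Pluronic · Schedule – preincubation 30 min plus labeling 45 min at 25 °C · Measured by – fluorescence polarization · Measure – % inhibition · Controls – DMSO and no-protein wells · Replicates – one well per compound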
A number is an active result; – = inactive; · = not tested or not shown.

SMILES | UHRF1 MBD2 ctr | MBD2 DNA inh | ABHD5-PLIN5 inh | PRMT1 inh | LEDGF integ inh | RBBP9 inhibitor
COC(=O)c1ccc2nc(-c3ccc(F)cc3)c(Cc3ccccc3OC)n2c1 | – | – | – | – | – | ·
COc1ccc(/C=C/C(=O)NCC(=O)N2CCC(N(C)CCN3CCOCC3)CC2)cc1OC | 22 | – | – | – | – | –
Cc1ccc(C(=O)CC(C(=O)O)n2cccn2)cc1 (configuration not stated) | – | – | – | – | – | –
O=C(COC(=O)c1cc[n+]([O-])cc1)Nc1ccc(Br)cc1 | – | – | – | – | – | ·
COc1ccc(-c2csc(C(O)c3ccc(F)c(OC)c3)n2)cc1 (configuration not stated) | – | – | – | – | – | ·
Cc1cc(-n2c(C)cc(C(=O)CSc3nnnn3-c3ccccc3)c2C)no1 | – | – | – | – | – | –
C/C=C/Cn1c(SCc2ccc(C)cc2)nc2c1c(=O)[nH]c(=O)n2C | – | – | – | – | – | –
Cc1ccc(S(=O)(=O)N2CN(CC3CCCO3)c3nc4ccccc4nc32)c(C)c1 (configuration not stated) | – | – | – | – | – | ·
COc1ccc(/C=C/c2c([N+](=O)[O-])c(=O)n(C)c(=O)n2C)cc1O | – | – | – | – | – | –
CC(=O)Nc1ccc(C(=O)NCCc2ccccc2)cc1 | 21 | – | – | – | – | –
COc1ccccc1/C=C/C=N/n1c(C)nnc1C | 67.9 | – | – | – | – | –
COC(=O)[C@]12C[C@H](CC(=O)NCc3ccccc3)C(=O)N(Cc3cccc4ccccc34)C1=C[C@H](C(C)(C)C)O[C@@H]2C | – | – | · | – | – | ·
COc1ccc(S(=O)(=O)n2cccc2)cc1 | 23.1 | – | – | – | – | ·
CC(C)N1CCCCC(NC(=O)c2ccc(F)cc2)C1=O (configuration not stated) | – | – | · | – | – | ·
Cc1cccc2c1NC1(CCCC1)CC2C (configuration not stated) | 22 | – | – | – | – | –
CCOc1cccc(-c2nnc3n2N=C(c2ccc(OC)cc2)CS3)c1 | – | – | · | – | – | ·
CC1=NN(C(C#N)c2ccccc2O)C(C)(C)C1 (configuration not stated) | 30 | – | – | – | – | –
COCc1cc(C)nc(OCC(=O)N/N=C/c2ccc(OC)c(O)c2)c1C#N | 36.3 | – | – | – | – | –
O=C(NCc1cccs1)C1CCC(CNS(=O)(=O)c2cccc3cccnc23)CC1 (configuration not stated) | – | – | · | – | – | ·
O=C(C1CCCN1S(=O)(=O)c1cccc2ccccc12)N1CCN(c2ccccc2)CC1 (configuration not stated) | – | – | · | – | – | ·
Cc1ccc2c(c1)sc(-c1ccc(N(C)C)cc1)[n+]2C | – | – | – | – | – | ·
COC(=O)C[C@H]1CC[C@@H]2[C@@H](COc3ccc(NC(=O)Nc4cccc(C)c4)cc3C(=O)N2C)O1 | – | – | · | – | – | ·
CC(C)(C)OC(=O)N1CCC2CCN(S(C)(=O)=O)CC21 (configuration not stated) | – | – | · | – | – | ·
CC(C)C[C@@H]1COc2cc(NC3CC3)ccc2S(=O)(=O)N1 | 21 | – | · | – | – | ·
CN1CCc2c(sc3c2C(=O)NC(c2ccc(-c4ccc(Cl)cc4)o2)N3)C1 (configuration not stated) | – | – | – | – | – | –
SMILES | UHRF1 MBD2 ctr | MBD2 DNA inh | ABHD5-PLIN5 inh | PRMT1 inh | LEDGF integ inh | RBBP9 inhibitor
COC(=O)C1CSC(C(=O)OC)N1C(=O)Nc1ccccc1 (configuration not stated) | – | – | – | 24 | – | –
O=C(CSc1nnc(-c2cccs2)o1)c1cccc([N+](=O)[O-])c1 | – | – | · | – | – | ·
O=C(O)/C=C/C(=O)Nc1c(F)cccc1F | – | – | – | 22 | – | –
CN1CCN(C2CN(Cc3cn(Cc4ccc(F)cc4)nn3)S(=O)(=O)C2)CC1 (configuration not stated) | 20.8 | – | – | – | – | ·
COC(=O)c1ccc(N2CCOCC2)c(NC(=O)Nc2cccc(OC)c2)c1 | 23.9 | – | – | – | – | –
O=C(NCC1CCCO1)C1CCN(C2CCN(CCCC3CCCC3)CC2)CC1 (configuration not stated) | 23 | – | – | – | – | –
